# Unmarked numbers belong to inactive results. Active and inactive are the calls of the source.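 The calls were made as follows, unless noted: active = a full or partial loss of lipid-probe fluorescence in the fish gall bladder, intestine or both, judged by eye; inactive = no fluorescence loss, or compound toxic to the fish.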
# Target: Voltage-gated potassium channel subunit beta-2 (Rattus norvegicus) (UniProt P62483)
# Assay: enhancers of rat Kvbeta2 NADPH turnover – biochemical, NADPH fluorescence, primary screen (AID 623;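 active = NADPH fluorescence slope more negative than the mean of all samples by about 3 SD, 99.7% confidence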;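 also: fluorescence intensity change per second fitted from 20 to 320 s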)
# Conditions: Recombinant KvBeta, NADPH fluorescence decrease slope, 10 min; at 10 µM; hits give low values
# Chain of Voltage-gated potassium channel subunit beta-2 (Rattus norvegicus) (P62483 whole entry, looked up): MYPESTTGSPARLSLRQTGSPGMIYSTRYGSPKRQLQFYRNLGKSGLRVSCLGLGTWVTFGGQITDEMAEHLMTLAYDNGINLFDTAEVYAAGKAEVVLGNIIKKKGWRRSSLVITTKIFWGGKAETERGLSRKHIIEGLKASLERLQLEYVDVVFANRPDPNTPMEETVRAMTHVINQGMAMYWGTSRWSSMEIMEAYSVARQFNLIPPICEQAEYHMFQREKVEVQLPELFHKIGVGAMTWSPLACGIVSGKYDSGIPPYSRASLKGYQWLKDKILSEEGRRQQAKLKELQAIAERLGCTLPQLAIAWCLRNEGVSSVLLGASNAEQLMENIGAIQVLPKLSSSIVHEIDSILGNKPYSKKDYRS
row,Structure (SMILES),NADPH fluorescence slope
1,CC1Cc2ccccc2N1CC(=O)NC(=O)NCc1ccco1 (stereo not drawn),-9.5e-06
2,CN(c1ccccc1C(=O)NCC1CCCO1)S(C)(=O)=O (stereo not drawn),-3.7e-05
3,O=C(CSc1ccc(-c2ccccc2)nn1)N1CCOCC1,-4.4e-05
4,O=C(CCC(=O)OCC(=O)c1ccccc1)NC1CCCCC1,-6.3e-05
5,N#Cc1c(-c2ccc3c(c2)OCO3)csc1N,-4.4e-05
6,CCCN1CCN(C(=O)Cn2cccc2C(=O)c2ccccc2)CC1,-5.8e-05
7,CCCCOC(=O)Nc1nccs1,-3.3e-05
8,c1ccc2c(SCc3cn4cccnc4n3)ncnc2c1,-5.7e-05

# Target: Alpha-2C adrenergic receptor (Homo sapiens) (UniProt P18825)
# Sequence (P18825 whole entry, looked up): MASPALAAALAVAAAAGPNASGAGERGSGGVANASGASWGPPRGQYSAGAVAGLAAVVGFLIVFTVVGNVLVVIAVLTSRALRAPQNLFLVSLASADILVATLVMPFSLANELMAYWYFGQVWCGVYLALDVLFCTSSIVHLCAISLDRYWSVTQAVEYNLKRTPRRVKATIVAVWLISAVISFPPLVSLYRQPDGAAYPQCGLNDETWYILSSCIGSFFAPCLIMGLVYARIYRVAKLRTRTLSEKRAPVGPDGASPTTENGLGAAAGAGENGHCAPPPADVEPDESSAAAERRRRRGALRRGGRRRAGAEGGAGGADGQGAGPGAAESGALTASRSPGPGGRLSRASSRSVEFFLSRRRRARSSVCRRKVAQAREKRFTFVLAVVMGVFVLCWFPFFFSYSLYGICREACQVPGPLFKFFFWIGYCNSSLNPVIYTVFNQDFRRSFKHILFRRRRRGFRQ
# Assay: compounds altering alpha2C-coupled GIRK flux – cell-based, HEK293 alpha2C/GIRK1/2, thallium flux, primary screen (AID 624;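 active = fluorescence slope after compound addition differing from the mean of all screened samples at 99.7% confidence, in either direction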;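 also: slope of fluorescence ratio to pre-addition baseline per second over 15 to 24 s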)
# Conditions: thallium flux BTC fluorescence, at 10 µM, actives lie on both sides
row,Structure (SMILES),slope
1,CC(C)OC(=O)c1cc(NC(=O)C2C3CCC(O3)C2C(=O)O)cc(C(=O)OC(C)C)c1 (stereo not drawn),0.00511
2,O=C(CSc1nnc(-c2ccc(Br)cc2)n1C1CCCCC1)N1CCCC1,0.00599
3,O=C(c1nn2cccnc2c1Cl)N1CCN(c2ccccc2)CC1,0.00475
4,CCCN1Cc2cccc(C(=O)NC3CCCC3)c2C1=O,0.0059
5,CS(=O)(=O)N(CC(=O)Nc1ccc2c(c1)OCO2)Cc1ccc(Cl)cc1,0.00445
6,COC(=O)C1C2C=CC3(CN(CC4CCCO4)C(=O)C13)O2 (stereo not drawn),0.00504
7,Cc1ccc(F)cc1NC(=O)C1CCCN(c2ncccn2)C1 (stereo not drawn),0.00523
8,CC(OC(=O)c1ccco1)C(=O)NCc1cccs1 (stereo not drawn),0.00449
9,CCc1nnc(NC(=O)CSc2nnc(-c3ccccc3OC)n2-c2ccccc2)s1,0.00574
10,FC(F)(F)c1ccc(Sc2nnc(-c3cccs3)n2CC2CCCO2)nc1 (stereo not drawn),0.00449
11,O=C(O)c1ccc(NC(=O)c2cccs2)cc1,0.00441
12,Cc1ccc(Nc2nc(N)nc(CN3CCN(Cc4ccc5c(c4)OCO5)CC3)n2)cc1,0.00487
13,CCOC(=O)Cc1csc(NC(=O)c2cccc(OC)c2)n1,0.00478
14,C=CCNc1nc2c(c(=O)n(C)c(=O)n2C)n1CCCCCC,0.00457
15,O=C(Nc1cccnc1)c1cc2c(ccc3ccccc32)o1,0.00441
16,COc1cccc(Nc2nnc(SCC(=O)N3CC(C)OC(C)C3)s2)c1 (stereo not drawn),0.00562
17,NC(=O)c1ccsc1NC(=O)COC(=O)Cc1ccsc1,0.00509
18,CCCc1ccccc1OCCNC(C)=O,0.00527
19,O=C(O)C1CCCCC1C(=O)Nc1ccccn1 (stereo not drawn),0.00502
20,O=C(c1cccc2c1C(=O)N(Cc1cccnc1)C2)N1CCN(c2ccccc2)CC1,0.00499

row,Structure (SMILES),slope
1,CCCCCCn1c(CN2CCCC(C)C2)nc2c1c(=O)n(C)c(=O)n2C (stereo not drawn),0.00516
2,Cc1nnc(SCCCn2c(N3CCCCC3)nc3c2c(=O)[nH]c(=O)n3C)s1,0.00412
3,Cc1cc(NC(=O)Cc2c(F)cccc2Cl)no1,0.00621
4,Cc1cc(C(=O)COC(=O)c2n[nH]c3ccccc23)c(C)n1C,0.00398
5,COc1ccc(NC(=O)CSc2ccccn2)cc1OC,0.00501
6,O=C(NC1CCCCCC1)c1cc(S(=O)(=O)N2CCC3(CC2)OCCO3)ccc1F,0.00552
7,O=C(CN(CC1CCCO1)S(=O)(=O)c1ccc(S(=O)(=O)NC2CC2)cc1)Nc1ccccc1 (stereo not drawn),0.00436
8,CCN(CC(=O)Nc1ccc2c(c1)CCC2)Cc1nc2ccccc2c(=O)[nH]1,0.00524
9,O=C(Nc1ccc(-c2nc3ncccc3o2)cc1)c1ccc(Br)o1,0.00525
10,COC(=O)Cc1cc(=O)n(-c2ccccc2)[nH]1,0.00454
11,CN(C)c1ccc(C2C3=C(CCCC3=O)OC3=C2C(=O)CCC3)cc1,0.00729
12,CCOC(=O)N1CCN(C(=O)CN(Cc2ccccc2)S(=O)(=O)c2ccc(OC)c(C)c2)CC1,0.00442
13,CC1Cc2ccccc2N1CC(=O)NC(=O)NCc1ccco1 (stereo not drawn),0.00524
14,CN(c1ccccc1C(=O)NCC1CCCO1)S(C)(=O)=O (stereo not drawn),0.00536
15,O=C(CSc1ccc(-c2ccccc2)nn1)N1CCOCC1,0.00495
16,O=C(CCC(=O)OCC(=O)c1ccccc1)NC1CCCCC1,0.00794
17,N#Cc1c(-c2ccc3c(c2)OCO3)csc1N,0.00604
18,CCCN1CCN(C(=O)Cn2cccc2C(=O)c2ccccc2)CC1,0.00424
19,CCCCOC(=O)Nc1nccs1,0.00518
20,c1ccc2c(SCc3cn4cccnc4n3)ncnc2c1,0.00553

# System: not listed separately
# Assay: inhibitors of larval lipid processing in zebrafish, primary screen, whole organism, PED6 fluorescence, gall bladder and intestine (AID 686);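 also: larvae 5 to 7 days old with five fish per well; signal comes from phospholipase A2 cleavage of quenched PED6 carried via bile; overnight exposure to compound and PED6 before scoring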
# Conditions: Zebrafish larvae PED6 lipid processing, fluorescence scoring; screened at 20 µM (by protocol)
# Summary of the method: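 System: live zebrafish larvae aged 5-7 days, whole organism; measure: graded gall bladder and intestinal fluorescence inhibition per well; incubation: overnight exposure; reagent: ingested quenched lipid PED6 at 100 nM; signal: By-eye fluorescence microscopy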
row,Structure (SMILES),outcome
1,CC(C)OC(=O)c1cc(NC(=O)C2C3CCC(O3)C2C(=O)O)cc(C(=O)OC(C)C)c1 (stereo not drawn),inactive
2,O=C(CSc1nnc(-c2ccc(Br)cc2)n1C1CCCCC1)N1CCCC1,inactive
3,O=C(c1nn2cccnc2c1Cl)N1CCN(c2ccccc2)CC1,inactive
4,CCCN1Cc2cccc(C(=O)NC3CCCC3)c2C1=O,inactive
5,CS(=O)(=O)N(CC(=O)Nc1ccc2c(c1)OCO2)Cc1ccc(Cl)cc1,inactive
6,COC(=O)C1C2C=CC3(CN(CC4CCCO4)C(=O)C13)O2 (stereo not drawn),inactive
7,Cc1ccc(F)cc1NC(=O)C1CCCN(c2ncccn2)C1 (stereo not drawn),inactive
8,CC(OC(=O)c1ccco1)C(=O)NCc1cccs1 (stereo not drawn),inactive
9,CCc1nnc(NC(=O)CSc2nnc(-c3ccccc3OC)n2-c2ccccc2)s1,inactive
10,FC(F)(F)c1ccc(Sc2nnc(-c3cccs3)n2CC2CCCO2)nc1 (stereo not drawn),inactive
11,O=C(O)c1ccc(NC(=O)c2cccs2)cc1,inactive
12,Cc1ccc(Nc2nc(N)nc(CN3CCN(Cc4ccc5c(c4)OCO5)CC3)n2)cc1,inactive
13,CCOC(=O)Cc1csc(NC(=O)c2cccc(OC)c2)n1,inactive
14,C=CCNc1nc2c(c(=O)n(C)c(=O)n2C)n1CCCCCC,inactive
15,O=C(Nc1cccnc1)c1cc2c(ccc3ccccc32)o1,inactive
16,COc1cccc(Nc2nnc(SCC(=O)N3CC(C)OC(C)C3)s2)c1 (stereo not drawn),inactive
17,NC(=O)c1ccsc1NC(=O)COC(=O)Cc1ccsc1,inactive
18,CCCc1ccccc1OCCNC(C)=O,inactive
19,O=C(O)C1CCCCC1C(=O)Nc1ccccn1 (stereo not drawn),inactive
20,O=C(c1cccc2c1C(=O)N(Cc1cccnc1)C2)N1CCN(c2ccccc2)CC1,inactive

row,Structure (SMILES),outcome
1,CCCCCCn1c(CN2CCCC(C)C2)nc2c1c(=O)n(C)c(=O)n2C (stereo not drawn),inactive
2,Cc1nnc(SCCCn2c(N3CCCCC3)nc3c2c(=O)[nH]c(=O)n3C)s1,inactive
3,Cc1cc(NC(=O)Cc2c(F)cccc2Cl)no1,inactive
4,Cc1cc(C(=O)COC(=O)c2n[nH]c3ccccc23)c(C)n1C,inactive
5,COc1ccc(NC(=O)CSc2ccccn2)cc1OC,inactive
6,O=C(NC1CCCCCC1)c1cc(S(=O)(=O)N2CCC3(CC2)OCCO3)ccc1F,inactive
7,O=C(CN(CC1CCCO1)S(=O)(=O)c1ccc(S(=O)(=O)NC2CC2)cc1)Nc1ccccc1 (stereo not drawn),inactive
8,CCN(CC(=O)Nc1ccc2c(c1)CCC2)Cc1nc2ccccc2c(=O)[nH]1,inactive
9,O=C(Nc1ccc(-c2nc3ncccc3o2)cc1)c1ccc(Br)o1,inactive
10,COC(=O)Cc1cc(=O)n(-c2ccccc2)[nH]1,inactive
11,CN(C)c1ccc(C2C3=C(CCCC3=O)OC3=C2C(=O)CCC3)cc1,inactive
12,CCOC(=O)N1CCN(C(=O)CN(Cc2ccccc2)S(=O)(=O)c2ccc(OC)c(C)c2)CC1,inactive
13,CC1Cc2ccccc2N1CC(=O)NC(=O)NCc1ccco1 (stereo not drawn),inactive
14,CN(c1ccccc1C(=O)NCC1CCCO1)S(C)(=O)=O (stereo not drawn),inactive
15,O=C(CSc1ccc(-c2ccccc2)nn1)N1CCOCC1,inactive
16,O=C(CCC(=O)OCC(=O)c1ccccc1)NC1CCCCC1,inactive
17,N#Cc1c(-c2ccc3c(c2)OCO3)csc1N,inactive
18,CCCN1CCN(C(=O)Cn2cccc2C(=O)c2ccccc2)CC1,inactive
19,CCCCOC(=O)Nc1nccs1,inactive
20,c1ccc2c(SCc3cn4cccnc4n3)ncnc2c1,inactive

# Reference: PubChem BioAssay
